Calls of active or inactive are those of the source. The calls are words filed in the database; no cut-off is given here.
Experiments:
[1] = system: Mus musculus; test: Antiarthritic activity in C57BL/6 mouse assessed as inhibition of T-independent type 2 antigen-induced NP-specific IgM antibody titer production administered qd for 7 days by ELISA; assay type: functional, organism-based; conditions: C57BL6
How it was run: (§1)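 Female C57BL/6 mice, 8–10 weeks old, immunized ip with NP(109)-Ficoll (TI-2 antigen). Compound or vehicle given po daily for 7 days, starting 1 day before immunization. Serum was collected 6 days after immunization, and NP-specific IgM and IgG3 titers were measured by ELISA.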

[2] = target: Tyrosine-protein kinase Lyn (Homo sapiens, UniProt P07948); test: Inhibition of LYN-A expressed in Sf9 cells preincubated for 60 mins measured after 60 mins by TR-FRET Assay
How it was run: (§2)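 The compound was pre-incubated with the kinase before the enzymatic reaction was started. IC50 values are averages of two or more determinations.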

[3] = target: Mitogen-activated protein kinase 14 (Homo sapiens) (UniProt Q16539); test: Inhibition of MAPK14 relative to control; conditions: concentration not given here
Sequence of Mitogen-activated protein kinase 14 (Homo sapiens) (Q16539 whole entry): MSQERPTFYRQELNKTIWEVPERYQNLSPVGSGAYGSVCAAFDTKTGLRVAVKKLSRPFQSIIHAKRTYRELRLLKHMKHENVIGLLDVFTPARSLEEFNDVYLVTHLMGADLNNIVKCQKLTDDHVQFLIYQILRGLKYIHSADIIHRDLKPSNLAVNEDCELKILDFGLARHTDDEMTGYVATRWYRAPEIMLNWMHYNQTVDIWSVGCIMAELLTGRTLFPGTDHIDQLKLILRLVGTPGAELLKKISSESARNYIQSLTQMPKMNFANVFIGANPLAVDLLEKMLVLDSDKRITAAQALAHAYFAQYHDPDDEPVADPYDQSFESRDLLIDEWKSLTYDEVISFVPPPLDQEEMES

[4] = target: Mitogen-activated protein kinase 9 (Homo sapiens) (UniProt P45984); test: Inhibition of JNK2 relative to control; conditions: concentration not given here
[5] = target: Receptor tyrosine-protein kinase erbB-4 (Homo sapiens, UniProt Q15303); test: Inhibition of HER4 relative to control; conditions: concentration not given here
[6] = target: Tyrosine-protein kinase BTK (Homo sapiens, UniProt Q06187); test: Inhibition of human full-length BTK expressed in Sf9 cells using FAM-Srctide peptide as substrate preincubated for 60 mins measured after 60 mins by TR-FRET Assay; how it was run: as §2
[7] = target: Protein-tyrosine kinase 6 (Homo sapiens) (UniProt Q13882); test: Inhibition of BRK relative to control; conditions: concentration not given here
[8] = target: Hepatocyte growth factor receptor (Homo sapiens) (UniProt P08581); test: Inhibition of MET relative to control; conditions: concentration not given here
[9] = target: RAC-alpha serine/threonine-protein kinase (Homo sapiens) (UniProt P31749); test: Inhibition of AKT1 relative to control; conditions: concentration not given here
Sequence of RAC-alpha serine/threonine-protein kinase (Homo sapiens) (P31749 whole entry): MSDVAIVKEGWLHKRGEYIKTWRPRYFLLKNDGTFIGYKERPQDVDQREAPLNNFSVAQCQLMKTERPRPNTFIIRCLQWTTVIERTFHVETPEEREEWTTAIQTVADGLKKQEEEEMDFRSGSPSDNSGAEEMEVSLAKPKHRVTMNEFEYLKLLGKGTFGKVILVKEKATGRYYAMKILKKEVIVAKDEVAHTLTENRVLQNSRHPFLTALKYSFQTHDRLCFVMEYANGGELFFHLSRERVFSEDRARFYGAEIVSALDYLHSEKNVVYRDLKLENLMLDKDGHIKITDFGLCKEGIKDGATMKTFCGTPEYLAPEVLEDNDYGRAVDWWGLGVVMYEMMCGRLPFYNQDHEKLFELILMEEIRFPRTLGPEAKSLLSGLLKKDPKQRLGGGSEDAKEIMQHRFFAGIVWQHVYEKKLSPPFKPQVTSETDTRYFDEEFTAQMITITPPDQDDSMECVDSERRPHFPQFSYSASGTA

[10] = target: Cytoplasmic tyrosine-protein kinase BMX (Homo sapiens) (UniProt P51813); test: Inhibition of BMX relative to control; conditions: concentration not given here
[11] = target: Mitogen-activated protein kinase 3 (Homo sapiens) (UniProt P27361); test: Inhibition of MAPK3 relative to control; conditions: concentration not given here
Sequence of Mitogen-activated protein kinase 3 (Homo sapiens) (P27361 whole entry): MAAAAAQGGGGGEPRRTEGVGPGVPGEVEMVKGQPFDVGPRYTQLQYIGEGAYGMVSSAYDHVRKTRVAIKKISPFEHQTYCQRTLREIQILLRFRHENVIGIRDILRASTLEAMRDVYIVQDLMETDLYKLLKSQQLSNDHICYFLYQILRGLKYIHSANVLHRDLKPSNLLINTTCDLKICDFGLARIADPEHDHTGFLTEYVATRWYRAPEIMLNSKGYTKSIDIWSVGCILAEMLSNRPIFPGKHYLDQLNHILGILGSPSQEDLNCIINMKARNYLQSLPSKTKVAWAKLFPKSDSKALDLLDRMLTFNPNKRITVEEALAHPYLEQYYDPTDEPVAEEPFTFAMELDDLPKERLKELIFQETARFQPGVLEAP

[12] = target: Angiopoietin-1 receptor (Homo sapiens) (UniProt Q02763); test: Inhibition of TEK relative to control; conditions: concentration not given here
Sequence of Angiopoietin-1 receptor (Homo sapiens) (Q02763 whole entry): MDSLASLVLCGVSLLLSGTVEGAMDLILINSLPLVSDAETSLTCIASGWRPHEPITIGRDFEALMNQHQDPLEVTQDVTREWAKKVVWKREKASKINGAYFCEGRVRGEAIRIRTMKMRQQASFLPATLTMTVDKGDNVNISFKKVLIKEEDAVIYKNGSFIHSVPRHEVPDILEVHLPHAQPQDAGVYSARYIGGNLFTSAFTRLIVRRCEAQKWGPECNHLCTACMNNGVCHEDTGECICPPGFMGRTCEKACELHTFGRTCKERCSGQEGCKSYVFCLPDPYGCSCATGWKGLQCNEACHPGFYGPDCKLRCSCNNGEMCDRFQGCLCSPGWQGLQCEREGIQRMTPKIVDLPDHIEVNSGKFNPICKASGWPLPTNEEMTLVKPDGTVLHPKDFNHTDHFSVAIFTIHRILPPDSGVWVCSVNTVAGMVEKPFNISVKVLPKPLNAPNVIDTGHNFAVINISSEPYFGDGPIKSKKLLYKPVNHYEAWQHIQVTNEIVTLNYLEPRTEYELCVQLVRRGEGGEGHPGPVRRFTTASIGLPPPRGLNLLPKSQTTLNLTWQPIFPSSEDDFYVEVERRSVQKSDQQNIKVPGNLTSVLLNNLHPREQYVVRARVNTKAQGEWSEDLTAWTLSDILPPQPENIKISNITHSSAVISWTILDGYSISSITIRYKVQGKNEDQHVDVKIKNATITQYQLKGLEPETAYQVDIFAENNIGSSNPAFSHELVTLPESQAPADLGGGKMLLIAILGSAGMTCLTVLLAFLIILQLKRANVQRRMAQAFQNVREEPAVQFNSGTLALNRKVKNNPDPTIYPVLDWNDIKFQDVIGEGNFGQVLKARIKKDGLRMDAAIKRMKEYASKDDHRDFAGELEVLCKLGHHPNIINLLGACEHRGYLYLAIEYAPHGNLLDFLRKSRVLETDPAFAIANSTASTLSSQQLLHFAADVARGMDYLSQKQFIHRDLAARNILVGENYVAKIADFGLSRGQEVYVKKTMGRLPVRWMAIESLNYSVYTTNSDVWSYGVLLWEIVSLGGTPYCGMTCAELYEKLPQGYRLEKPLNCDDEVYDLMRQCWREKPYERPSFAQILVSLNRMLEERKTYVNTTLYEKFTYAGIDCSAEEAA

[13] = AUC (0 to infinity) in mouse at 10 mg/kg, po; assay type: ADME, organism-based; parameters: time infinity, dose 10 mg/kg, route oral; conditions: plasma
[14] = target: Tyrosine-protein kinase ITK/TSK (Homo sapiens) (UniProt Q08881); test: Inhibition of ITK relative to control; conditions: concentration not given here
[15] = target: Tyrosine-protein kinase JAK3 (Homo sapiens) (UniProt P52333); test: Inhibition of JAK3 relative to control; conditions: concentration not given here
[16] = target: Proto-oncogene tyrosine-protein kinase Src (Homo sapiens, UniProt P12931); test: Inhibition of SRC relative to control; conditions: concentration not given here
[17] = target: Vascular endothelial growth factor receptor 3 (Homo sapiens) (UniProt P35916); test: Inhibition of FLT4 relative to control; conditions: concentration not given here
[18] = target: Glycogen synthase kinase-3 alpha (Homo sapiens) (UniProt P49840); test: Inhibition of GSK3A relative to control; conditions: concentration not given here
Sequence of Glycogen synthase kinase-3 alpha (Homo sapiens) (P49840 2-483 limits assumed): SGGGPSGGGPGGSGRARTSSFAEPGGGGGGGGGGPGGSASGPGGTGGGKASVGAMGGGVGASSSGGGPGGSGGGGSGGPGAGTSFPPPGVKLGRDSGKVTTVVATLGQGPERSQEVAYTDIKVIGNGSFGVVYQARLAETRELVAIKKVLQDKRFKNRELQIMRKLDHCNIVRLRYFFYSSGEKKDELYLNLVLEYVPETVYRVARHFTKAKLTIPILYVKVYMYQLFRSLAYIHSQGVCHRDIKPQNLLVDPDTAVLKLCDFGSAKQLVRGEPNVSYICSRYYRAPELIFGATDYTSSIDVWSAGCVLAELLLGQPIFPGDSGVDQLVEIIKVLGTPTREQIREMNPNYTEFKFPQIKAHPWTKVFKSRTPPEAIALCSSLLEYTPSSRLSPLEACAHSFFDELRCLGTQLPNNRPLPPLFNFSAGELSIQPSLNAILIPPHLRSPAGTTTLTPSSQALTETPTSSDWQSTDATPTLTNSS

[19] = target: Ephrin type-A receptor 8 (Homo sapiens) (UniProt P29322); test: (§3) Inhibition of EPHA8 relative to control; conditions: concentration not given here
[20] = target: Ephrin type-A receptor 8 (Homo sapiens, UniProt P29322); test: as §3
[21] = system: Mus musculus; test: Antiarthritic activity in DBA/1 JBomTac mouse collagen-induced arthritis model assessed as inhibition of disease progression at 1 mg/kg, po qd measured on day 19 to 22; assay type: functional, organism-based; parameters: dose 1 mg/kg
How it was run: (§4)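 Semi-therapeutic collagen-induced arthritis model. Blinded paw scoring used a 0–4 scale, reported as mean and SEM. Comparison to vehicle used Student's t-test, P <0.05.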

[22] = target: Interleukin-1 receptor-associated kinase 4 (Homo sapiens) (UniProt Q9NWZ3); test: Inhibition of IRAK4 relative to control; conditions: concentration not given here
[23] = target: Serine/threonine-protein kinase Nek2 (Homo sapiens) (UniProt P51955); test: Inhibition of NEK2 relative to control; conditions: concentration not given here
[24] = target: Serine/threonine-protein kinase Chk1 (Homo sapiens) (UniProt O14757); test: Inhibition of CHEK1 relative to control; conditions: concentration not given here
[25] = target: Protein kinase C alpha type (Homo sapiens) (UniProt P17252); test: Inhibition of PRKCA relative to control; conditions: concentration not given here
[26] = target: Tyrosine-protein kinase Fyn (Homo sapiens, UniProt P06241); test: Inhibition of FYN relative to control
[27] = target: Receptor tyrosine-protein kinase erbB-2 (Homo sapiens) (UniProt P04626); test: Inhibition of HER2 relative to control; conditions: concentration not given here
[28] = Inhibition of anti-IgM-stimulated human B cell proliferation assessed as [3H]thymidine incorporation preincubated for 30 mins measured after 3 days; assay type: functional, cell-based; conditions: Homo sapiens, B-cell; read-out: IC50
[29] = target: Phosphatidylinositol 4-phosphate 3-kinase C2 domain-containing subunit alpha (Homo sapiens) (UniProt O00443); test: Inhibition of PI3K-C2 alpha relative to control; conditions: concentration not given here
[30] = system: Mus musculus; test: Antiarthritic activity in C57BL/6 mouse assessed as inhibition of T-independent type 2 antigen-induced IgG3 antibody titer production administered qd for 7 days by ELISA; assay type: functional, organism-based; conditions: C57BL6; how it was run: as §1
[31] = Volume of distribution at steady state in mouse at 2 mg/kg, iv; assay type: ADME, organism-based; parameters: dose 2 mg/kg, route intravenous; conditions: in vivo, read-out: Vdss
How it was run: (§5)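 Mouse pharmacokinetics from single dosing at 2 mg/kg iv and 10 mg/kg po. The study derived AUC, T1/2, clearance, Vss, Tmax, Cmax and oral bioavailability (%F) from the paired iv and po arms.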

[32] = target: 3-phosphoinositide-dependent protein kinase 1 (Homo sapiens) (UniProt O15530); test: Inhibition of PDK1 relative to control; conditions: concentration not given here
[33] = target: Mitogen-activated protein kinase 10 (Homo sapiens) (UniProt P53779); test: Inhibition of JNK3 relative to control; conditions: concentration not given here
[34] = target: High affinity nerve growth factor receptor (Homo sapiens) (UniProt P04629); test: Inhibition of NTRK1 relative to control; conditions: concentration not given here
Sequence of High affinity nerve growth factor receptor (Homo sapiens) (P04629 33-796 limits assumed): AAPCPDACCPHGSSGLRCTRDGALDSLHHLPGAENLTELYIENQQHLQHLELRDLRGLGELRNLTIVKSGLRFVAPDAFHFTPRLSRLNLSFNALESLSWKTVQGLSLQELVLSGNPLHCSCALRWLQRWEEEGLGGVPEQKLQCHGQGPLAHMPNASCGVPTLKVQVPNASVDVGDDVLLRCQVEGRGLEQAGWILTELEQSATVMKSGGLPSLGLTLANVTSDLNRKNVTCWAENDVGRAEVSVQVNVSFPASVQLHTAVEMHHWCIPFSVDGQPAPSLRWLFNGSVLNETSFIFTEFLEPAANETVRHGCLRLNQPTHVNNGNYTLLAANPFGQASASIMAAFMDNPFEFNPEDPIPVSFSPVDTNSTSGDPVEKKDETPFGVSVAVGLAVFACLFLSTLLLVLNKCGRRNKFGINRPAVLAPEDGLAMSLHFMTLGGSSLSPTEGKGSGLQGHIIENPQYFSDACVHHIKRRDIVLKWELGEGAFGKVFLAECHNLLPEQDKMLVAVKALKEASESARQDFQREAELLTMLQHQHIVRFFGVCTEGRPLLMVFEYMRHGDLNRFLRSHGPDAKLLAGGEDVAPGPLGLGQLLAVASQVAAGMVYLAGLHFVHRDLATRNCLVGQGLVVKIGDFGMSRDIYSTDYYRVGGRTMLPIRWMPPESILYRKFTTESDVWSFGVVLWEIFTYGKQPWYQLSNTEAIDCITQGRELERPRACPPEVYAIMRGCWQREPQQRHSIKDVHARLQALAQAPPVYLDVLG

[35] = target: Mitogen-activated protein kinase 8 (Homo sapiens) (UniProt P45983); test: Inhibition of MAPK8 relative to control; conditions: concentration not given here
[36] = Oral bioavailability in mouse at 10 mg/kg; assay type: ADME, organism-based; conditions: in vivo; how it was run: as §5
[37] = target: Glycogen synthase kinase-3 beta (Homo sapiens) (UniProt P49841); test: Inhibition of GSK3B relative to control; conditions: concentration not given here
[38] = target: cAMP-dependent protein kinase catalytic subunit alpha (Homo sapiens) (UniProt P17612); test: Inhibition of PRKACA relative to control; conditions: concentration not given here
[39] = system: Mus musculus; test: Antiarthritic activity in DBA/1 JBomTac mouse collagen-induced arthritis model assessed as inhibition of disease progression at 10 mg/kg, po qd measured on day 7 to 22; assay type: functional, organism-based; parameters: dose 10 mg/kg; how it was run: as §4
[40] = target: Serine/threonine-protein kinase B-raf (Homo sapiens) (UniProt P15056); test: Inhibition of B-Raf relative to control; conditions: concentration not given here
Sequence of Serine/threonine-protein kinase B-raf (Homo sapiens) (P15056 whole entry): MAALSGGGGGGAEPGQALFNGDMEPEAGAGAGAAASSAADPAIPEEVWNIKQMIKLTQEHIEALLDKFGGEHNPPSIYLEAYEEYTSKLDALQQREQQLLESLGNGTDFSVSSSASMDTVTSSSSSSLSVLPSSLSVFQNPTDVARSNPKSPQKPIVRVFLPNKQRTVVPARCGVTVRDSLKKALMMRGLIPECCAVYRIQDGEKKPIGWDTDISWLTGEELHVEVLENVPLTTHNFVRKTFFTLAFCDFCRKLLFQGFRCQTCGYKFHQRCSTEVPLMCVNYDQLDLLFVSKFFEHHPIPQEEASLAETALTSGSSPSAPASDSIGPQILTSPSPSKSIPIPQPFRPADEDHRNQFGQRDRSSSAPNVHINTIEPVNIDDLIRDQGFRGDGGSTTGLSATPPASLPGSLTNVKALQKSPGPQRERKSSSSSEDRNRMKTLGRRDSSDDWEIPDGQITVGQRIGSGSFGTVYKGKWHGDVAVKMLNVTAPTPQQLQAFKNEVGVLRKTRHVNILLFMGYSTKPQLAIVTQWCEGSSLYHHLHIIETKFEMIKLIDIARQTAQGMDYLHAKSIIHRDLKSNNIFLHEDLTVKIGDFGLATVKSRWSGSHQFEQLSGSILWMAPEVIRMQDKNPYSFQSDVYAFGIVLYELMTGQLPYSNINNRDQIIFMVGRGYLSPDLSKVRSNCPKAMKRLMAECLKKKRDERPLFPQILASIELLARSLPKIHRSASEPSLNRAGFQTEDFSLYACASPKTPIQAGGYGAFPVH

[41] = target: Vascular endothelial growth factor receptor 2 (Homo sapiens) (UniProt P35968); test: Inhibition of KDR relative to control; conditions: concentration not given here

IC50 [2]: 353 nM
inhibition [3]: 6%
inhibition [4]: 18%
inhibition [5]: 101%
IC50 [6]: 0.7 nM
inhibition [7]: -4%
inhibition [8]: -1%
inhibition [9]: 4%
inhibition [10]: 100%
inhibition [11]: 1%
inhibition [12]: 13%
AUC(0-inf) [13]: 876 ng·h/mL
inhibition [14]: 5%
inhibition [15]: -4%
inhibition [16]: 43%
inhibition [17]: 6%
inhibition [18]: 8%
inhibition [19]: 54%
IC50 [20]: 434 nM
inhibition [22]: 10%
inhibition [23]: 10%
inhibition [24]: 8%
inhibition [25]: -6%
IC50 [26]: 892 nM
inhibition ([26]; concentration not given here): 40%
inhibition [27]: 19%
inhibition [29]: 0%
Vd [31]: 6.2 L/kg
inhibition [32]: 7%
inhibition [33]: 0%
inhibition [34]: 8%
inhibition [35]: -3%
bioavailability [36]: 34%
inhibition [37]: 6%
inhibition [38]: 11%
inhibition [40]: 19%
inhibition [41]: 7%
SMILES: Cc1ccccc1Nc1nc2cc(F)c(N(C)C(=O)/C=C/CN(C)C)cc2n2cncc12
inhibition [1]: Dose-dependent effect
Activity [21]: Active
IC50 [28]: 3.41 nM
inhibition [30]: Dose-dependent effect
Activity [39]: Active
